Source: PMC2819552 (Biochimica et biophysica acta, 2009)
Several values for one entry are separate records, joined by “and”; a condition that tells them apart may be missing. Equal values may be shown once. Read-outs that look alike come from different tables or passages of the source.

Key:
H. anomala mitochondria = assay: Superoxide anion generation in H. anomala mitochondria; format: biochemical, Hansenula (Pichia) anomala
Method in brief: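 Pre-incubated at 30°C in a chemiluminescence reader, then succinate added and inhibitors added in sequence. Read-out was the chemiluminescence peak-height increase sensitive to 0.5 µM superoxide dismutase.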

[1] = tested on: H. anomala cells (alternative oxidase pathway); assay: Induction of cyanide-resistant respiration in H. anomala cells; format: cell-based, Hansenula (Pichia) anomala; settings: 10 μM inhibitor, cells shaken aerobically at 30°C for 2 hours; None = 0.181
[2] = tested on: cytochrome b in H. anomala mitochondria; assay: Reduction of cytochrome b in H. anomala mitochondria; format: biochemical, Hansenula (Pichia) anomala
[3] = target: T1, Rb. capsulatus cytochrome bc1 complex (Rhodobacter capsulatus, UniProt D5ANZ2+D5ANZ3); format: biochemical; settings: for Inhibition of re-reduction of cytochromes c (Qo site forward reaction): pH 7.0, Eh 100 mV
T1 sequence (D5ANZ3 1-437): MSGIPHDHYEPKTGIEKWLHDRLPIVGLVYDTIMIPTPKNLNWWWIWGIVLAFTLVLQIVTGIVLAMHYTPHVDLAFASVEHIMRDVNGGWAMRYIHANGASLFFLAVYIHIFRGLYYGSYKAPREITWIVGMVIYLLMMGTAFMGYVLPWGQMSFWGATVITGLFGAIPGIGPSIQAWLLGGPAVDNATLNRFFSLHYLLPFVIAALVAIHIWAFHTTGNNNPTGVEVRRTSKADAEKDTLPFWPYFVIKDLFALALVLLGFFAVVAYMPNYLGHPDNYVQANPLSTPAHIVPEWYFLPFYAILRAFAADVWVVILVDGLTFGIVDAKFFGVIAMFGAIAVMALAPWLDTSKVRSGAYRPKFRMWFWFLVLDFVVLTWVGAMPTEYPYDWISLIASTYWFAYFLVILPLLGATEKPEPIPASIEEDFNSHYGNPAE
T1 sequence (D5ANZ2 1-191): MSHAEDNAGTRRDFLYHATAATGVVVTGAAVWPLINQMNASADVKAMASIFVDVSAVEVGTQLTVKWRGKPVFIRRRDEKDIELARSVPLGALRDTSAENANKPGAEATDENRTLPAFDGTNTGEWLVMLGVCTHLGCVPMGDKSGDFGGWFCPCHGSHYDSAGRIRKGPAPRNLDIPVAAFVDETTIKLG
T1 sequence (D5ANZ4 22-279 partner): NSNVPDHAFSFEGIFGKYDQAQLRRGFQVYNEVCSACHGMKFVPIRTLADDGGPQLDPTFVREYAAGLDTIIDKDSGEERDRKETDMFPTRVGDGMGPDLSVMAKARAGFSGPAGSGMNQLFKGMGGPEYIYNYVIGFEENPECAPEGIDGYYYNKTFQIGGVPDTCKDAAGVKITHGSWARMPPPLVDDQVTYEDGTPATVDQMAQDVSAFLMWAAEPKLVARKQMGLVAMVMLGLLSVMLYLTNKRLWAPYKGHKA
Method in brief: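 Rb. capsulatus chromatophores normalised to reaction centre (0.28 µM), with redox mediators and 2.5 µM valinomycin. Qo forward: 50 mM MOPS pH 7.0, 100 mM KCl, Eh 100 mV. Qi reverse: 50 mM glycine-NaOH pH 9.5, 100 mM KCl, 10 µM myxothiazol, Eh 125 mV.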

[4] = target: purified bovine cytochrome bc1 complex (Bos taurus, UniProt P00157+P13272); assay: Cytochrome reduction by DBH2 in purified bovine cytochrome bc1 complex; format: biochemical
[5] = target: T2, Rieske iron-sulfur protein of Rb. capsulatus cytochrome bc1 complex (Rhodobacter capsulatus, UniProt D5ANZ2+D5ANZ3); assay: EPR spectra of the reduced Rieske iron-sulfur protein in chromatophore membranes; format: binding; settings: 10 to 30 μM inhibitor, ascorbate-reduced chromatophore membranes, 20 K
T2 sequence (D5ANZ3 1-437): T1 sequence (D5ANZ3 1-437)
T2 sequence (D5ANZ2 1-191): T1 sequence (D5ANZ2 1-191)
T2 sequence (D5ANZ4 22-279 partner): T1 sequence (D5ANZ4 22-279 partner)

rat liver mitochondria = assay: Succinate-dependent O2 uptake activity in rat liver mitochondria; format: biochemical
[6] = 10 μM antimycin A3 added after 15 mM succinate + 10 μM ascochlorin
[7] = 10 μM inhibitor added after 15 mM succinate
[8] = 10 μM inhibitor added after 15 mM succinate + 10 μM antimycin A3

Which results are given for CCCC[C@H]1C(=O)O[C@H](C)[C@H](NC(=O)c2cccc(NC=O)c2O)C(=O)O[C@@H](C)[C@@H]1OC(=O)CC(C)C [Antimycin A3]?
Chemiluminescence Intensity (superoxide anion generation) (H. anomala mitochondria; [6]): 3.6 10^5 counts/min; Chemiluminescence Intensity (superoxide anion generation) (H. anomala mitochondria; [7]): 8.8 10^5 counts/min and 9.1 10^5 counts/min; CN−-resistant O2 uptake activity [1]: 7.77 nmol O2/min/mg wet cells; ΔA 560–575 × 10^2 (cytochrome b reduction) [2, 6]: 0.94; ΔA 560–575 × 10^2 (cytochrome b reduction) ([2]; 10 μM antimycin A3 added after 15 mM succinate + 10 μM myxothiazol): 1.08; ΔA 560–575 × 10^2 (cytochrome b reduction) [2, 7]: 1.27 and 1.28

How did the “Inhibition of re-reduction of cytochromes c (Qo site forward reaction)” value ([3]; 1 μM) turn out when CC(/C=C/[C@@]1(C)[C@H](C)CCC(=O)[C@@H]1C)=C\Cc1c(O)c(Cl)c(C)c(C=O)c1O [Ascochlorin] was run?
Its value is “partially”.

And the “Inhibition of re-reduction of cytochromes c (Qo site forward reaction)” value ([3]; 10 μM)?
Its value is “fully”.

What about the “Inhibition of Qi site-mediated cytochrome b reduction (reverse reaction)” value ([3]; 1 or 10 μM, 10 μM myxothiazol, pH 9.5, Eh 125 mV) of the same compound?
Its value is “completely inhibited”.

And the “Chemiluminescence Intensity (superoxide anion generation)” value (from here on “Chemiluminescence Intensity”) (H. anomala mitochondria; [7])?
The value was 2.6 10^5 counts/min.

What about the “Chemiluminescence Intensity” value (H. anomala mitochondria; [8]) of the same compound?
The value was 4.6 10^5 counts/min.

What about the “CN−-resistant O2 uptake activity” value [1] of the same compound?
Its value is 7.42 nmol O2/min/mg wet cells.

What about the “Extent of rapid reduction of cytochrome c1” value ([4]; 3 μM bovine bc1, 31 μM ascochlorin, DBH2 25 μM, by the first spectrum) of the same compound?
The value was “about 20%”.

And the “Rapid reduction of cytochrome bH and c1” value ([4]; ascochlorin and antimycin both present, 240 μM ascochlorin)?
Its value is “about half”.

And the “Further decrease of the extent of the fast reactions” value ([4]; ascochlorin increased from 31 to 360 μM, compared to Fig. 4C)?
The value was “about a factor of two”.

And the “ΔA 560–575 × 10^2 (cytochrome b reduction)” value [2, 7]?
Its value is 0.92.

What about the “ΔA 560–575 × 10^2 (cytochrome b reduction)” value [2, 8] of the same compound?
Its value is 0.85.

And the “Effect on the Rieske ISP gx EPR transition” value [5]?
Its value is “changes the gx transition”.

How did the “CN−-resistant O2 uptake activity” value [1] turn out when O=C1C(O)=C([C@H]2CC[C@H](c3ccc(Cl)cc3)CC2)C(=O)c2ccccc21 [Atovaquone] was run?
The value was 0.202 nmol O2/min/mg wet cells.

CC(=CCc1c(O)cc(C)c(C=O)c1O)CCC1(C)C(C)CCC(=O)C1C (centres unmarked) [LL-Z1272 ε] was tested. Which “Inhibition relative to that seen using ascochlorin” value (rat liver mitochondria) did it give?
Its value is “about 1/300”.

Which “Chemiluminescence Intensity” value (H. anomala mitochondria; [8]) does the source give for CO/C(=C/C(N)=O)[C@H](C)[C@H](/C=C/c1csc(-c2csc([C@@H](C)/C=C/C=C/C(C)C)n2)n1)OC [Myxothiazol] here?
The value was 5.4 10^5 counts/min.

What about the “CN−-resistant O2 uptake activity” value [1] of the same compound?
The value was 0.375 nmol O2/min/mg wet cells.

And the “ΔA 560–575 × 10^2 (cytochrome b reduction)” value [2, 7]?
Its value is 1.16.

What about the “ΔA 560–575 × 10^2 (cytochrome b reduction)” value [2, 8] of the same compound?
The value was 1.03.

How did the “CN−-resistant O2 uptake activity” value [1] turn out when CCCCCCCCCC1=C(O)C(=O)c2scnc2C1=O [NHDBT, nonylhydroxydioxobenzothiazole] was run?
Its value is 0.225 nmol O2/min/mg wet cells.

How did the “CN−-resistant O2 uptake activity” value [1] turn out when C/C=C(C)/C=C/C=C/[C@H](OC)[C@@H](C)[C@@H](OC)[C@@H](C)CCc1oc2c(O)c(OC)cc(OC)c2c(=O)c1C [Stigmatellin] was run?
The value was 0.433 nmol O2/min/mg wet cells.

With CCCCCC[C@H]1C(=O)O[C@H](C)[C@H](NC(=O)c2cccc(NC=O)c2O)C(=O)O[C@@H](C)[C@@H]1OC(=O)CC(C)C [antimycin A] as the compound, how does the “Extent of rapid reduction of cytochrome bL” value ([4]; 3 μM bovine bc1, 30 μM antimycin A, DBH2 25 μM) read?
The value was “about 20%”.

And the “Level of cytochrome b reduction after reoxidation” value ([4]; 30 μM antimycin A, within a few minutes)?
Its value is “about 10%”.

How did the “CN−-resistant O2 uptake activity” value [1] turn out when Funiculosin was run?
Its value is 3.12 nmol O2/min/mg wet cells.
